One may read the IC50 as the midpoint of a concentration-inhibition curve. Usually inhibition stands for how much of the control response was suppressed.

The structures appear in SMILES notation.

From ChEMBL document CHEMBL1145082 (J Med Chem, 2003) come the findings set out here.

Experiment [1] is described as follows: Inhibition of Casein Kinase I. Details: species or system Rattus norvegicus. A digest of the protocol:
(§1)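 Reaction started with 30–150 ng kinase, run 1 h at 30 °C. Peptides captured on streptavidin plates and counted. IC50 from 6–10 concentrations; ≥3 experiments in duplicate; ± SEM.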

Experiment [2] is described as follows: Inhibition of Vascular endothelial growth factor receptor 2. On the set-up: species or system Homo sapiens. The method in brief:
as §1

In experiment [3] the target is Protein kinase C alpha type (Homo sapiens, UniProt P17252). Put plainly: Inhibition of Protein kinase C alpha. A digest of the protocol:
(§2)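 Recombinant human PKCα, PKCγ or PKCβII (5–10 mU) phosphorylating histone H1 (0.1 mg/mL) with 33P-ATP, total ATP 10 µM. Buffer 50 mM Hepes pH 7.4 with Triton X-100, CaCl2, Mg acetate, phosphatidylserine and diacylglycerol. Run 40 min at room temperature, stopped with phosphoric acid, then P30 filter counting.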

A short description of experiment [4]: Inhibitory activity against Protein kinase A was determined.
Experiment [5] concerns the target Cyclin-dependent kinase 1 (Homo sapiens, UniProt P06493). Put plainly: Inhibition of Cyclin-dependent kinase 1. The method in brief: as §1
For experiment [6], the target named is Protein kinase C gamma type (Homo sapiens, UniProt P05129). Put plainly: Inhibition of Protein kinase C gamma (PKC-gamma). The method in brief: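 Recombinant human PKCα, PKCγ or PKCβII (5–10 mU) phosphorylating histone H1 (0.1 mg/mL) with 33P-ATP, total ATP 10 µM. Buffer 50 mM Hepes pH 7.4 with Triton X-100, CaCl2, Mg acetate, phosphatidylserine and diacylglycerol. Run 40 min at room temperature, stopped with phosphoric acid, then P30 filter counting. IC50 from 6–10 concentrations; ≥3 experiments in duplicate; ± SEM.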

In a further experiment the target is CaM kinase II (Homo sapiens, UniProt Q13557+Q13555+Q13554+Q9UQM7). Put plainly: Inhibition of Calcium/calmodulin-dependent protein kinase II. The format is protein assay, Rattus norvegicus.
Experiment [7] has as its target Cyclin-dependent kinase 2 (Homo sapiens, UniProt P24941). Put plainly: Inhibition of Cyclin-dependent kinase 2 (CDK2). A digest of the protocol: as §1
Experiment [8] addresses Protein kinase C beta type (Homo sapiens, UniProt P05771). Put plainly: Inhibition of Protein kinase C beta 2. A digest of the protocol: as §2
Experiment [9] has as its target Protein kinase C theta type (Homo sapiens, UniProt Q04759). Put plainly: Inhibition of Protein kinase C theta. The method in brief: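 Recombinant human PKCθ (5–10 mU) with histone H1 (0.1 mg/mL) and 33P-ATP, total ATP 10 µM, in 8 mM MOPS pH 7.0, 0.2 mM EDTA, 10 mM Mg acetate. Run 40 min at room temperature, stopped with phosphoric acid, then P30 filter counting. IC50 from 6–10 concentrations; ≥3 experiments in duplicate; ± SEM.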

In experiment [10] the target is Glycogen synthase kinase-3 beta (Homo sapiens) (UniProt P49841). The experiment is described as follows: Inhibition of Glycogen synthase kinase-3beta (GSK3-beta) at 1 uM. The settings on record: Oryctolagus cuniculus.
Chain of Glycogen synthase kinase-3 beta (Homo sapiens) (P49841 whole entry, looked up): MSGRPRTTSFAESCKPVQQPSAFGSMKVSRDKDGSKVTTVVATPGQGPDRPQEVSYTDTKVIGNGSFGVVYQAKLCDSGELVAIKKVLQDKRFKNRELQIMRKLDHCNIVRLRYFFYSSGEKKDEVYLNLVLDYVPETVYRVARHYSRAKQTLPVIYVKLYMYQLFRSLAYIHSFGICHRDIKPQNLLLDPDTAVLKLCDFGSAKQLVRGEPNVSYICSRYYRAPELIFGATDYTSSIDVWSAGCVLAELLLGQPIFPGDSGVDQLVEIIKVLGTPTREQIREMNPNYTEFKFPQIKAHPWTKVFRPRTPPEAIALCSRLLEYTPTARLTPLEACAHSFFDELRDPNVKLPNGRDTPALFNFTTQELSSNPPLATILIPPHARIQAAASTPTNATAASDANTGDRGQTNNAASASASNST

Chain of Cyclin-dependent kinase 1 (P06493 whole entry): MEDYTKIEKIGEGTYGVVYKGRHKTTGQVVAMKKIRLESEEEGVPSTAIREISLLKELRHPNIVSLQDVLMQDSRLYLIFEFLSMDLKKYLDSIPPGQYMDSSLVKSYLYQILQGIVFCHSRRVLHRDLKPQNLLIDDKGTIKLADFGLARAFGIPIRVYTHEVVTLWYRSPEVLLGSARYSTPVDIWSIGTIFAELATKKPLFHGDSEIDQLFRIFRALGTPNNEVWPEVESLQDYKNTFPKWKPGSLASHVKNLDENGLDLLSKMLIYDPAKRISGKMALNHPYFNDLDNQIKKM
Chain of Protein kinase C beta type (P05771 whole entry): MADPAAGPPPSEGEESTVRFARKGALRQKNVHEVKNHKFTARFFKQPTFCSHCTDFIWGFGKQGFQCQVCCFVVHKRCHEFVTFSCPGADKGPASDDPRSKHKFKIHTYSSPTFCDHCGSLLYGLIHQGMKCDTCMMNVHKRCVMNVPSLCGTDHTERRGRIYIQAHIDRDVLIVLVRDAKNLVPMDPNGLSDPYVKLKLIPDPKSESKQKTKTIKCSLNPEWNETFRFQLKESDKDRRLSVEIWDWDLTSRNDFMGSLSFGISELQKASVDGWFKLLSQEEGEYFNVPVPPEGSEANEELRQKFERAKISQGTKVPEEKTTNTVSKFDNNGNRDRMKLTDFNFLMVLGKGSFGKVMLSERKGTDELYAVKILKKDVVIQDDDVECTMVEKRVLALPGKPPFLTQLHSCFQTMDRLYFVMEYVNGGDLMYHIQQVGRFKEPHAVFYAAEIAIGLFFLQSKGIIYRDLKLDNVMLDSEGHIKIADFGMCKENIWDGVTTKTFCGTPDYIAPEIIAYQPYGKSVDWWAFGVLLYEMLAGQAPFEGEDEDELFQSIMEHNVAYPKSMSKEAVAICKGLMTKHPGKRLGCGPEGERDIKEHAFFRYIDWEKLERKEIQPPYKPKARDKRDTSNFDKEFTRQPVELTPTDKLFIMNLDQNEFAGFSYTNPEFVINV
Chain of Protein kinase C theta type (Q04759 whole entry): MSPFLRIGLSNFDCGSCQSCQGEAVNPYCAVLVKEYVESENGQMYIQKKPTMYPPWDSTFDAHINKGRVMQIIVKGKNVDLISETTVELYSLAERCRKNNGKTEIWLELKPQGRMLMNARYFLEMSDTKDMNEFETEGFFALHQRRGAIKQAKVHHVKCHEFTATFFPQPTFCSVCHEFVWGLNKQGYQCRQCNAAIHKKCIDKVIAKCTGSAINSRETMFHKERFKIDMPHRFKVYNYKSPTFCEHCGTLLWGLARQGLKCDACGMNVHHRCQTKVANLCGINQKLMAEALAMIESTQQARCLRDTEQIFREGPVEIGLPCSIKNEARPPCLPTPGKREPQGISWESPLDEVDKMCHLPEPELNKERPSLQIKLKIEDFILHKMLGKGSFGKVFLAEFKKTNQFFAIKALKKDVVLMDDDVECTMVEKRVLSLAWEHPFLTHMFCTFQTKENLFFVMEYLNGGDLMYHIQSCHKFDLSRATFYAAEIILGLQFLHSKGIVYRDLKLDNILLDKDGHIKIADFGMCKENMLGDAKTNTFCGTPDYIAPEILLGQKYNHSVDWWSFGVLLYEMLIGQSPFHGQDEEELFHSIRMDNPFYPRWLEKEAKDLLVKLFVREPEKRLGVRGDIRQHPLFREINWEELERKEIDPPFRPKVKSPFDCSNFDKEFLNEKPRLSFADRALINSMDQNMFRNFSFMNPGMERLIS

Regarding `O=C1NC(=O)C2=C1c1cn(c3ccccc13)CCOCCOCCOCCn1cc2c2cccnc21` [INDOLYLYLMALEIMIDE 1], the IC50 was above 10000 nM in experiment [1]; 3560 nM in experiment [2]; 673 nM in [3]; above 10000 nM in experiment [4]; 4430 nM in [5]; 1340 nM in experiment [6]. Further, the IC50 was above 10000 nM on CaM kinase II, 2440 nM in experiment [7], 46 nM in experiment [8] and 835 nM in experiment [9].

For `O=C1NC(=O)C2=C1c1cn(c3ccccc13)CCOCCOCCOCCOCCn1cc2c2ccccc21`, the concentration for half-maximal inhibition (IC50) in experiment [6] amounted to 3300 nM.

Regarding `O=C1NC(=O)C2=C1c1cn(c3ncccc13)CCOCCOCCOCCOCCOCCn1cc2c2cccnc21`, the IC50 in experiment [6] was above 10000 nM.

Take `O=C1NC(=O)C2=C1c1cn(c3ccccc13)CCOCCOCCOCCn1cc2c2ccccc21` [INDOLYLYLMALEIMIDE 2]: the IC50 is above 10000 nM in [1]; 1450 nM in [2]; 86 nM in [3]; above 10000 nM in [4]; 1250 nM in experiment [5]; 1200 nM in experiment [6]. The IC50 came out at 992 nM in [7], 6 nM in experiment [8] and 65 nM in experiment [9].

`O=C1NC(=O)C2=C1c1cn(c3ncccc13)CCOCCOCCn1cc2c2cccnc21` showed an IC50 in [6] above 10000 nM.

`O=C1NC(=O)C2=C1c1cn(c3ccccc13)CCOCCOCCOCCOCCOCCn1cc2c2ccccc21` displayed an IC50 in experiment [6] of 5170 nM.

Turning to `O=C1NC(=O)C2=C1c1cn(c3ccccc13)CCOCCOCCn1cc2c2ccccc21`, the IC50 in experiment [6] was determined as 2730 nM.

`CN1C(=O)C2=C(C1=O)c1cn(c3ccccc13)CCOCCOCCOCCn1cc2c2ccccc21` had an inhibition in [10] of 54%.

For the molecule `O=C1NC(=O)C2=C1c1cn(c3ccccc13)CCOCCOCCn1cc2c2cccnc21`, in experiment [6], the IC50 stood at 2670 nM.

The molecule `CN1C(=O)C2=C(C1=O)c1cn(c3ncccc13)CCOCCOCCn1cc2c2ccccc21` displayed an inhibition in [10] of 51%.
